Assay results taken from ChEMBL document CHEMBL1926598, “Synthesis, anti-inflammatory activity and ulcerogenic liability of novel nitric oxide donating/chalcone hybrids” (Bioorg Med Chem, 2012).

Tests used:
Rattus norvegicus [1] = test: Antiinflammatory activity in albino rat assessed as inhibition of carrageenan-induced paw edema at 100 mg/kg, po administered 30 mins prior to challenge measured after 3 hrs relative to indomethacin; type: functional; parameters: scale not given: the % may be the effect or the level left
How it was run: (§1)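 Carrageenan paw edema in male albino rats (120–140 g, n = 4, fasted 24 h), compound 100 mg/kg po in 0.5% CMC 30 min before subplantar 1% carrageenan (0.1 mL). Percent edema inhibition at the stated hour from right minus left paw thickness versus the CMC control, then expressed as a percentage of the indomethacin (100 mg/kg) response at the same time.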

Rattus norvegicus [2] = test: Antiinflammatory activity in albino rat assessed as inhibition of carrageenan-induced paw edema at 100 mg/kg, po administered 30 mins prior to challenge measured after 5 hrs relative to untreated control; type: functional
How it was run: (§2)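 Adult male albino rats (120–140 g), groups of four, fasted 24 h with water allowed. Test compound suspended in 0.5% w/v CMC in water, given orally at 100 mg/kg; controls received CMC alone. After 30 min, 0.1 mL of 1% carrageenan in saline injected subplantar into right hind paw, saline into left. Paw thickness measured by caliper; % inhibition = [(VR−VL)control − (VR−VL)treated]/(VR−VL)control ×100; one-way ANOVA versus control.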

[3] = Induction of nitric oxide release at 0.1 mM after 4 hrs in phosphate buffer at pH 7.4 by Griess assay; type: physicochemical; settings: pH 7.4, 4 h, 100 µM
How it was run: (§3)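 Compound at a final 10^-4 M with 0.5 mM N-acetylcysteine in phosphate buffer pH 7.4 at 37 °C. Reaction mixture treated with Griess reagent (sulfanilamide, N-naphthylethylenediamine, phosphoric acid), 10 min at room temperature, absorbance read at 546 nm. Sodium nitrite standards (10–80 nmol/mL) used for calibration. NO reported as mol/mol, n = 4 reaction mixtures.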

[4] = Induction of nitric oxide release at 0.1 mM after 6 hrs in phosphate buffer at pH 7.4 by Griess assay; type: physicochemical; settings: pH 7.4, 6 h, 100 µM; how it was run: as §3
Rattus norvegicus [5] = test: Gastric toxicity in albino rat assessed as ulcer index at 100 mg/kg, po after 5 hrs; type: organism-based; parameters: dose 100 mg/kg, route oral; settings: in vivo
How it was run: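 Rats dosed orally at 100 mg/kg in 0.5% CMC (n = 4). Stomach lesions counted and graded by area: level I <1 mm², II 1–3 mm², III >3 mm². Ulcer index = 1×(level I count) + 2×(level II) + 3×(level III). Mean ± SEM; one-way ANOVA versus control.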

Rattus norvegicus [6] = test: Gastric toxicity in albino rat assessed as vasodilation of blood capillaries at 100 mg/kg, po after 5 hrs by hematoxylin and eosin staining; type: organism-based; parameters: dose 100 mg/kg, route oral; settings: in vivo
How it was run: (§4)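 Stomach sections from control and treated rats were dewaxed and hydrated through graded alcohols. They were stained with haematoxylin 5–7 min, differentiated 5–10 s in 1% HCl in 70% alcohol, then stained with 1% eosin for 10 min. Mucosa of the fundic stomach was examined by light microscopy.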

Rattus norvegicus [7] = test: Gastric toxicity in albino rat assessed as edema at 100 mg/kg, po after 5 hrs by hematoxylin and eosin staining; type: organism-based; parameters: dose 100 mg/kg, route oral; settings: in vivo; how it was run: as §4
Rattus norvegicus [8] = test: Antiinflammatory activity in albino rat assessed as inhibition of carrageenan-induced paw edema at 100 mg/kg, po administered 30 mins prior to challenge measured after 3 hrs relative to untreated control; type: functional; how it was run: as §2
Rattus norvegicus [9] = test: Antiinflammatory activity in albino rat assessed as inhibition of carrageenan-induced paw edema at 100 mg/kg, po administered 30 mins prior to challenge measured after 1 hr relative to untreated control; type: functional; how it was run: as §2
[10] = Induction of nitric oxide release at 0.1 mM after 1 hr in phosphate buffer at pH 7.4 by Griess assay; type: physicochemical; settings: pH 7.4, 1 h, 100 µM; how it was run: as §3
[11] = Induction of nitric oxide release at 0.1 mM after 2 hrs in phosphate buffer at pH 7.4 by Griess assay; type: physicochemical; settings: pH 7.4, 2 h, 100 µM; how it was run: as §3
[12] = Induction of nitric oxide release at 0.1 mM after 3 hrs in phosphate buffer at pH 7.4 by Griess assay; type: physicochemical; settings: pH 7.4, 3 h, 100 µM; how it was run: as §3
Rattus norvegicus [13] = test: Antiinflammatory activity in albino rat assessed as inhibition of carrageenan-induced paw edema at 100 mg/kg, po administered 30 mins prior to challenge measured after 4 hrs relative to untreated control; type: functional; how it was run: as §2
[14] = Induction of nitric oxide release at 0.1 mM after 5 hrs in phosphate buffer at pH 7.4 by Griess assay; type: physicochemical; settings: pH 7.4, 5 h, 100 µM; how it was run: as §3
Rattus norvegicus [15] = test: Antiinflammatory activity in albino rat assessed as inhibition of carrageenan-induced paw edema at 100 mg/kg, po administered 30 mins prior to challenge measured after 2 hrs relative to untreated control; type: functional; how it was run: as §2
Rattus norvegicus [16] = test: Gastric toxicity in albino rat assessed as abnormal morphology of fundic gland at 100 mg/kg, po after 5 hrs by hematoxylin and eosin staining; type: organism-based; parameters: dose 100 mg/kg, route oral; settings: in vivo; how it was run: as §4
[17] = Induction of nitric oxide release at 0.1 mM in 0.1 N HCl buffer at pH 1.0 by Griess assay; type: physicochemical; settings: pH 1, 100 µM
How it was run: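 Griess procedure as at neutral pH, but in 0.1 N HCl pH 1 in place of phosphate buffer. Compound at a final 10^-4 M with N-acetylcysteine, 37 °C. Absorbance read at 546 nm against sodium nitrite standards (10–80 nmol/mL). Release expressed relative to a theoretical 1 mol NO/mol compound.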

Rattus norvegicus [18] = test: Gastric toxicity in albino rat assessed as loss of mucosal membrane at the area of ulceration at 100 mg/kg, po after 5 hrs by hematoxylin and eosin staining; type: organism-based; parameters: dose 100 mg/kg, route oral; settings: in vivo; how it was run: as §4
Rattus norvegicus [19] = test: Gastric toxicity in albino rat assessed as structural damage in mucosal membrane at 100 mg/kg, po after 5 hrs by hematoxylin and eosin staining; type: organism-based; parameters: dose 100 mg/kg, route oral; settings: in vivo; how it was run: as §4
Rattus norvegicus [20] = test: Gastric toxicity in albino rat assessed as capillary inflammatory cells appearance at 100 mg/kg, po after 5 hrs by hematoxylin and eosin staining; type: organism-based; parameters: dose 100 mg/kg, route oral; settings: in vivo; how it was run: as §4
Rattus norvegicus [21] = test: Antiinflammatory activity in albino rat assessed as inhibition of carrageenan-induced paw edema at 100 mg/kg, po administered 30 mins prior to challenge measured after 4 hrs relative to indomethacin; type: functional; parameters: scale not given: the % may be the effect or the level left; how it was run: as §1
Rattus norvegicus [22] = test: Gastric toxicity in albino rat assessed as degeneration of fundic gland at 100 mg/kg, po after 5 hrs by hematoxylin and eosin staining; type: organism-based; parameters: dose 100 mg/kg, route oral; settings: in vivo; how it was run: as §4
Rattus norvegicus [23] = test: Gastric toxicity in albino rat assessed as apoptotic glandular epithelial cells appearance at 100 mg/kg, po after 5 hrs by hematoxylin and eosin staining; type: organism-based, Epithelial cell; parameters: dose 100 mg/kg, route oral; settings: in vivo; how it was run: as §4

Row | SMILES | Activity [3] | Activity [4] | Activity [10] | Activity [11] | Activity [12] | Activity [14] | Activity [17] | Activity (Rattus norvegicus [1]) | inhibition in vivo at 100 mg/kg (Rattus norvegicus [2]) | UI (Rattus norvegicus [5]) | inhibition in vivo at 100 mg/kg (Rattus norvegicus [8]) | inhibition in vivo at 100 mg/kg (Rattus norvegicus [9]) | inhibition in vivo at 100 mg/kg (Rattus norvegicus [13]) | inhibition in vivo at 100 mg/kg (Rattus norvegicus [15]) | also measured
1 | CC(O[N+](=O)[O-])C(=O)Nc1ccc(C(=O)/C=C/c2ccco2)cc1 (configuration not stated) | 0.13 mol/mol | 0.09 mol/mol | 0.09 mol/mol | 0.11 mol/mol | 0.38 mol/mol | 0.11 mol/mol | Not Active | 69% | 49% | 5.7 | 54% | 41% | 49% | 48% | 
2 | O=C(COCc1c(-c2ccccc2)no[n+]1[O-])Nc1ccc(C(=O)/C=C/c2ccc(Cl)cc2)cc1 | 1.295 mol/mol | 0.87 mol/mol | 0.55 mol/mol | 0.98 mol/mol | 1.22 mol/mol | 1.5 mol/mol | Not Active |  | 62% | 1 | 66% | 38% | 75% | 48% | Activity (Rattus norvegicus [19]): Non-toxic; Activity (Rattus norvegicus [20]): Non-toxic; Activity (Rattus norvegicus [21]): 91%
3 | O=C(COCc1c(-c2ccccc2)no[n+]1[O-])Nc1ccc(C(=O)/C=C/c2ccc3c(c2)OCO3)cc1 | 0.89 mol/mol | 0.75 mol/mol | 0.5 mol/mol | 0.71 mol/mol | 0.86 mol/mol | 1.26 mol/mol | Not Active |  | 70% | 1.3 | 62% | 34% | 72% | 55% | Activity (Rattus norvegicus [21]): 87%
4 | COc1ccc2c(c1)c(CC(=O)O)c(C)n2C(=O)c1ccc(Cl)cc1 [INDOMETHACIN] |  |  |  |  |  |  |  |  | 87% | 45.5 | 78% | 56% | 83% | 70% | Activity (Rattus norvegicus [18]): Toxic; Activity (Rattus norvegicus [22]): Toxic; Activity (Rattus norvegicus [20]): Toxic; Activity (Rattus norvegicus [23]): Toxic

Second part, led by results:

Row | Activity [3] | Activity [4] | Activity [10] | Activity [11] | Activity [12] | Activity [14] | Activity [17] | SMILES | Activity (Rattus norvegicus [1]) | inhibition in vivo at 100 mg/kg (Rattus norvegicus [2]) | UI (Rattus norvegicus [5]) | inhibition in vivo at 100 mg/kg (Rattus norvegicus [8]) | inhibition in vivo at 100 mg/kg (Rattus norvegicus [9]) | inhibition in vivo at 100 mg/kg (Rattus norvegicus [13]) | inhibition in vivo at 100 mg/kg (Rattus norvegicus [15]) | also measured
5 | 0.73 mol/mol | 0.73 mol/mol | 0.32 mol/mol | 0.37 mol/mol | 0.54 mol/mol | 0.75 mol/mol | Not Active | O=C(CO[N+](=O)[O-])Nc1ccc(C(=O)/C=C/c2ccc(Cl)cc2)cc1 | 89% | 60% | 2.5 | 69% | 42% | 67% | 57% | Activity (Rattus norvegicus [6]): Non-toxic; Activity (Rattus norvegicus [7]): Non-toxic; Activity (Rattus norvegicus [16]): Non-toxic
6 | 0.66 mol/mol | 0.59 mol/mol | 0.27 mol/mol | 0.31 mol/mol | 0.48 mol/mol | 0.68 mol/mol | Not Active | COc1ccc(/C=C/C(=O)c2ccc(NC(=O)CO[N+](=O)[O-])cc2)cc1 | 69% | 46% | 5.8 | 53% | 33% | 51% | 49% | 
7 | 0.64 mol/mol | 0.67 mol/mol | 0.39 mol/mol | 0.45 mol/mol | 0.6 mol/mol | 0.73 mol/mol | Not Active | O=C(CO[N+](=O)[O-])Nc1ccc(C(=O)/C=C/c2ccc3c(c2)OCO3)cc1 | 79% | 54% | 3 | 61% | 38% | 55% | 45% | 
8 | 0.59 mol/mol | 0.59 mol/mol | 0.15 mol/mol | 0.28 mol/mol | 0.37 mol/mol | 0.63 mol/mol | Not Active | O=C(CO[N+](=O)[O-])Nc1ccc(C(=O)/C=C/c2ccco2)cc1 | 61% | 39% | 7 | 48% | 34% | 40% | 36% | 
9 | 0.35 mol/mol | 0.16 mol/mol | 0.13 mol/mol | 0.16 mol/mol | 0.46 mol/mol | 0.28 mol/mol | Not Active | CC(O[N+](=O)[O-])C(=O)Nc1ccc(C(=O)/C=C/c2ccc(Cl)cc2)cc1 (configuration not stated) | 80% | 56% | 3.5 | 62% | 45% | 61% | 55% | Activity (Rattus norvegicus [18]): Toxic; Activity (Rattus norvegicus [19]): Toxic
10 | 0.17 mol/mol | 0.14 mol/mol | 0.11 mol/mol | 0.12 mol/mol | 0.37 mol/mol | 0.15 mol/mol | Not Active | COc1ccc(/C=C/C(=O)c2ccc(NC(=O)C(C)O[N+](=O)[O-])cc2)cc1 (configuration not stated) | 65% | 35% | 8 | 50% | 43% | 43% | 46% | 
11 | 0.28 mol/mol | 0.12 mol/mol | 0.1 mol/mol | 0.14 mol/mol | 0.4 mol/mol | 0.15 mol/mol | Not Active | CC(O[N+](=O)[O-])C(=O)Nc1ccc(C(=O)/C=C/c2ccc3c(c2)OCO3)cc1 (configuration not stated) | 77% | 53% | 4 | 59% | 45% | 54% | 40% | 
